Experimental findings from ChEMBL document CHEMBL4130635, “2,4-Diaminoquinazolines as Dual Toll-like Receptor (TLR) 7/8 Modulators for the Treatment of Hepatitis B Virus” (J Med Chem, 2018) are described below.

The target in data set [1] is Alpha-1A adrenergic receptor. Put plainly: Inhibition of alpha-1A adrenergic receptor (unknown origin).
The nature of data set [2]: Metabolic stability in human liver microsomes assessed as compound metabolized at 1 uM after 15 mins. Type of data set: ADME, microsome. Conditions: read-out: Drug metabolism. The gist of the method:
(§1)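 Mouse (M) or human (H) liver microsomes incubated with compound at 1 μM; percent metabolized after 15 min.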
(Liver microsomes are vesicles of endoplasmic reticulum, rich in cytochrome P450 enzymes.)

Data set [3] can be described thus: Metabolic stability in mouse liver microsomes assessed as compound metabolized at 1 uM after 15 mins. The note with it: read-out: Drug metabolism. Type of data set: ADME, microsome. In a few lines: as §1
In data set [4] the target is T1, Toll-like receptor 8 (Homo sapiens) (UniProt Q9NR97).
T1 sequence (whole entry): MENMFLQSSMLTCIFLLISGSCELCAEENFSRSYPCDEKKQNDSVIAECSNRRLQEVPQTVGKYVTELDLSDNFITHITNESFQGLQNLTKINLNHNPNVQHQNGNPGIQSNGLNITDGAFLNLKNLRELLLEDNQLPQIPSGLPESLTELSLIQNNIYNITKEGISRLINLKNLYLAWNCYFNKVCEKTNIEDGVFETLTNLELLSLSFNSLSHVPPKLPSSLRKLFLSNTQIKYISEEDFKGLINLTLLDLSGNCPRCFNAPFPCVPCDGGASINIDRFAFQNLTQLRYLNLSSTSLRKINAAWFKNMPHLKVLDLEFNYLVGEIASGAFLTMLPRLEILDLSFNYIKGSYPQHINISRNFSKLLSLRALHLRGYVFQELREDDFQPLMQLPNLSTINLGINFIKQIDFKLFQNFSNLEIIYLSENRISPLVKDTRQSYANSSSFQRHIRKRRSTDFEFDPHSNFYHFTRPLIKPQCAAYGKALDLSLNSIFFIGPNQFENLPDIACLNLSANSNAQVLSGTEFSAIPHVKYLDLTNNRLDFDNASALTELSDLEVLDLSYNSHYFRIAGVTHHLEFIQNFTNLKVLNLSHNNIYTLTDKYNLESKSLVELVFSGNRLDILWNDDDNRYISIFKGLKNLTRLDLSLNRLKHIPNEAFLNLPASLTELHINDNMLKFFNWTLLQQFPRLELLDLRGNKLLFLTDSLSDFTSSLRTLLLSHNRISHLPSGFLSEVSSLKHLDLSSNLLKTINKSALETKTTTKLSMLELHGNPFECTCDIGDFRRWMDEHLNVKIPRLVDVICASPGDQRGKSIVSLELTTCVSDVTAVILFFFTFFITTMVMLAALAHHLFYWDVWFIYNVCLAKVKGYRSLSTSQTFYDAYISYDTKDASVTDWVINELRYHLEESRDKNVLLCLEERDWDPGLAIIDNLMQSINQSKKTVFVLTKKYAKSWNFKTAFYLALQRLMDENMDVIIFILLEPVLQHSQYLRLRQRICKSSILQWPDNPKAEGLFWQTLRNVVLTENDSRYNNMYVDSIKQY
Put plainly: Agonist activity at human TLR8 expressed in HEK293 cells assessed as induction of receptor activation incubated for 6 hrs by NF-kappaB-luciferase reporter gene assay. Type of data set: cell-based. On the technique in general: A reporter such as luciferase makes a cellular process visible.

Data set [5] has as its target Cytochrome P450 2D6 (Homo sapiens, UniProt P10635). Put plainly: Inhibition of CYP2D6 (unknown origin). Type of data set: ADME.
Data set [6] has as its target D(1A) dopamine receptor (Homo sapiens, UniProt P21728). The data set can be described thus: Inhibition of dopamine D1 receptor (unknown origin).
Data set [7] concerns the target Voltage-gated inwardly rectifying potassium channel KCNH2 (Homo sapiens, UniProt Q12809). Put plainly: Inhibition of radioligand binding to human ERG expressed in HEK293 cell membranes by scintillation counting method.
Data set [8] deals with 5-hydroxytryptamine receptor 2A (Homo sapiens, UniProt P28223). Put plainly: Inhibition of 5-HT2A receptor (unknown origin).
For data set [9], the target named is T2, Toll-like receptor 7 (Homo sapiens) (UniProt Q9NYK1).
T2 sequence (whole entry): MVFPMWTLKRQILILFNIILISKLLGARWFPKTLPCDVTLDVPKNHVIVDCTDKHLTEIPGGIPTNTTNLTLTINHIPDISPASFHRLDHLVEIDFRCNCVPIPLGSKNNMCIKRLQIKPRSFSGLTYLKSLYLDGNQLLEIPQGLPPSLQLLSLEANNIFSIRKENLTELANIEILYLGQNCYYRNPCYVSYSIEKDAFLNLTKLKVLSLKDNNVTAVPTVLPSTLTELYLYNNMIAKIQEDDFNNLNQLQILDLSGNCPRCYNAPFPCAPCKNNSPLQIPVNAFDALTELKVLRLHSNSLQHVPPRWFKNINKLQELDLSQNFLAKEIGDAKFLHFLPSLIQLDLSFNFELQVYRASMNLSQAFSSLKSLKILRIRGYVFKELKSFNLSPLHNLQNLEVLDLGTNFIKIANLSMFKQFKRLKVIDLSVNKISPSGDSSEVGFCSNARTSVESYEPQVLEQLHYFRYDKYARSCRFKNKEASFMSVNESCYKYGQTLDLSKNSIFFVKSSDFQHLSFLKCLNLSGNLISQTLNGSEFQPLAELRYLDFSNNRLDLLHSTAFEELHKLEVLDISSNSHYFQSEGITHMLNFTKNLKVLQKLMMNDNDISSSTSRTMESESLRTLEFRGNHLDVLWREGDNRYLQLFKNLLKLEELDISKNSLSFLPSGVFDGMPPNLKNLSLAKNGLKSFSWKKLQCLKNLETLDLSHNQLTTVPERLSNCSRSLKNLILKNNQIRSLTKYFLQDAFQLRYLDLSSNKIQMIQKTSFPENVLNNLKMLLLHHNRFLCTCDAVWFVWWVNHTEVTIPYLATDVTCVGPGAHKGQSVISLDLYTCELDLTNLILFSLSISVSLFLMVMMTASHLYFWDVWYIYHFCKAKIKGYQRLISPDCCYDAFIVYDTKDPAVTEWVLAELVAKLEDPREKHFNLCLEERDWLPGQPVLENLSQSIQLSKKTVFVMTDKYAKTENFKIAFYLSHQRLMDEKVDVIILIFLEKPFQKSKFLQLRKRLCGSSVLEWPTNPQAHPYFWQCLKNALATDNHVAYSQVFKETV
Put plainly: Agonist activity at TLR7 in human PBMC assessed as suppression of HCV replicon replication in human HuH7 luc/neo cells harboring RNA encoding bicistronic expression construct comprising wild type HCV type 1b NS3-NS5B regions exposed to conditioned media from compound treated PBMCs after 24 hrs by luciferase reporter gene assay. Type of data set: cell-based. The gist of the method: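 Human PBMCs were incubated with compound. Their medium was then transferred onto an HCV replicon system, so the antiviral read-out reflects interferon and cytokines the PBMCs induced. Values are reported as lowest effective concentration (LEC), averaged when determined in two or more independent experiments.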
(Replicon systems follow genome replication, usually without infectious particles.)

In data set [10] the target is T2, Toll-like receptor 7 (Homo sapiens). Put plainly: Agonist activity at human TLR7 expressed in HEK293 cells assessed as induction of receptor activation incubated for 6 hrs by NF-kappaB-luciferase reporter gene assay. Type of data set: cell-based. In a few lines: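 HEK cell-based assay using a wild-type TLR7 expression vector; a parallel TLR8 vector construct served for selectivity. Results are expressed as lowest effective concentration (LEC), averaged over independent experiments where determined two or more times. A separate HEK 293 cytotoxicity (TOX) assay gave CC50 alongside.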

Data set [11] can be described thus: Cytotoxicity against HEK293 cells assessed as reduction in cell viability after 6 hrs by ATP lite assay. Type of data set: cell-based. Conditions: human.
Data set [12] deals with HepG2. Put plainly: Cytotoxicity against human HepG2 cells. Type of data set: cell-based.

Chain of Voltage-gated inwardly rectifying potassium channel KCNH2 (Q12809 whole entry): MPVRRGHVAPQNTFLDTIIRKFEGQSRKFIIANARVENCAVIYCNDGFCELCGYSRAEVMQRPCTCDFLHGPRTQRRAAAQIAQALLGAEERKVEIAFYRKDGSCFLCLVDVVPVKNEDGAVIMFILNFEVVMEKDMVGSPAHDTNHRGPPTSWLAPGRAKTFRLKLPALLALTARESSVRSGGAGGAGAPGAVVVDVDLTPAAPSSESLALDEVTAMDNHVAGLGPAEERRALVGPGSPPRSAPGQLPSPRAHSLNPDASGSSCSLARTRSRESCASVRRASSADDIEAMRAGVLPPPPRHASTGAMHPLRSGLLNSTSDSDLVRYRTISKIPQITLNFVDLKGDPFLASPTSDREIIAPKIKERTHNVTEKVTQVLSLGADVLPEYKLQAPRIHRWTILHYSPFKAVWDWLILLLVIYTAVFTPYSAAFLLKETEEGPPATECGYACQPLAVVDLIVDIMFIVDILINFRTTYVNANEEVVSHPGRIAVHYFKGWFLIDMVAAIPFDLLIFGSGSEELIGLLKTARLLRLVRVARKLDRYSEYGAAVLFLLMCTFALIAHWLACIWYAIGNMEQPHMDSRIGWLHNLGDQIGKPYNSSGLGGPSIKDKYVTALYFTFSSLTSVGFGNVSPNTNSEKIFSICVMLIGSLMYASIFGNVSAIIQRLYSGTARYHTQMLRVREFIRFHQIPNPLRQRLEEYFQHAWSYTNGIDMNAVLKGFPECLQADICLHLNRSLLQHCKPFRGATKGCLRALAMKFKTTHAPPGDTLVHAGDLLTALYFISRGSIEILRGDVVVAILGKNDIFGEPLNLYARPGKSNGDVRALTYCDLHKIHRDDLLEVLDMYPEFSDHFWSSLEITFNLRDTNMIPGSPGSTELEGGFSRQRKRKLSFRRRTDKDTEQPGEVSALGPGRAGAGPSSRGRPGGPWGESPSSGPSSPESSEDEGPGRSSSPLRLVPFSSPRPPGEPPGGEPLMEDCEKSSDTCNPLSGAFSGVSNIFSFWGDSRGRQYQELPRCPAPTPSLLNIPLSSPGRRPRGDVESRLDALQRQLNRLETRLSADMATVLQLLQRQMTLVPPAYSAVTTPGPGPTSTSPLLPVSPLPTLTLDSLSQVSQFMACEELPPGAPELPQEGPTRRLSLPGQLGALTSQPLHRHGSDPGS
Chain of 5-hydroxytryptamine receptor 2A (P28223 whole entry): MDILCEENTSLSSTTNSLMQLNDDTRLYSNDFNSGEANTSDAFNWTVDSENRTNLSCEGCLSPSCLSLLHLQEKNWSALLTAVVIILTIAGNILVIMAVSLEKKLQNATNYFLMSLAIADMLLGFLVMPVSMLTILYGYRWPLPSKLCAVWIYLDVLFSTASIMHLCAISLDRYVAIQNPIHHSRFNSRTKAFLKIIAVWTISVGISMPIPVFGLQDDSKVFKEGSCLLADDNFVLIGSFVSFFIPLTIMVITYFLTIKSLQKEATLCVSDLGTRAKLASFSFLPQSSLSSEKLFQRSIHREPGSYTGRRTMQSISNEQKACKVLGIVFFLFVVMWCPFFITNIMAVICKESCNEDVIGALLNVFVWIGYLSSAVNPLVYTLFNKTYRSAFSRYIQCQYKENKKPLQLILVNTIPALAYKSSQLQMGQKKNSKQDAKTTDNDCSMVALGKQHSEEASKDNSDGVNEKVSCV
Chain of D(1A) dopamine receptor (P21728 whole entry): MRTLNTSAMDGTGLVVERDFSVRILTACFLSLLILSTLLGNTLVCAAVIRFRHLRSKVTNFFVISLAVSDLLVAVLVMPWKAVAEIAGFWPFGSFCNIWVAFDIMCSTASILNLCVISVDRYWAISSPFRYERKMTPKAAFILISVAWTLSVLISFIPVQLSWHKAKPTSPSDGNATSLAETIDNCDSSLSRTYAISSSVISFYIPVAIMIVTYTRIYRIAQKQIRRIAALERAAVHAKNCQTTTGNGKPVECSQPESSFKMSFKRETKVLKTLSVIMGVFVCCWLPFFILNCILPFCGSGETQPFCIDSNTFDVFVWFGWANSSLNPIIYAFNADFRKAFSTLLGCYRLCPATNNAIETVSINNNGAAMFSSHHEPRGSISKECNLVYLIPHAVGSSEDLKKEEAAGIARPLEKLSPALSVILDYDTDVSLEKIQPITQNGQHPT
Chain of Cytochrome P450 2D6 (P10635 whole entry): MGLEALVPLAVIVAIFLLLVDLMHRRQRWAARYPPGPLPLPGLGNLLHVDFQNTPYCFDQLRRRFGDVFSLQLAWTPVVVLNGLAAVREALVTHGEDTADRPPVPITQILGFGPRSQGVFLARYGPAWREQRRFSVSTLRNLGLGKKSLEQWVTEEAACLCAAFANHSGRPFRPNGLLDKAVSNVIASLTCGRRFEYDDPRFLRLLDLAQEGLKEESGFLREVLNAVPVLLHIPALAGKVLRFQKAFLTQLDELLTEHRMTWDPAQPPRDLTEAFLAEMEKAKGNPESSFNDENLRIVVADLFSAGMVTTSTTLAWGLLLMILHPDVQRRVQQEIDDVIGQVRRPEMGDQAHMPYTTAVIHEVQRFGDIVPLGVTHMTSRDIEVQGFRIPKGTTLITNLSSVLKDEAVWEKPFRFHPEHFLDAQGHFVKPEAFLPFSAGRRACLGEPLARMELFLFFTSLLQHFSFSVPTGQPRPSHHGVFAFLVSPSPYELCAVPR

The IC50 is the concentration that inhibits the measured activity by half. Low readings indicate higher potency, high ones lower potency. One may read the CC50 as the concentration at which the toxic effect on the cells reaches its halfway point. Turning to `CCC[C@@H](CCO)Nc1nc(N)nc2cc(OC)ccc12`, the half-inhibitory concentration (IC50) was 2.34 µM in data set [1]; 0.6 µM in data set [5]; 5.75 µM in data set [6]; over 10 µM in data set [7]; 1.78 µM in [8]. Also, the metabolised at 0.25 h, 1 µM in [2] is 35%; in [3], 65%. Also, the MEC was found to be 0.13 µM in [4], 0.5 µM in data set [9] and 0.2 µM in data set [10]. The half-maximal cytotoxic concentration (CC50) at 6 h in data set [11] is over 24 µM.
What is called EC20 is the concentration needed for an effect of 20%. Lower therefore signals an effect from little substance. Take `CCCC[C@@H](CCO)Nc1nc(N)nc2cccc(F)c12`: the metabolised at 0.25 h, 1 µM is 87% in data set [2] and 25% in data set [3]. For the same molecule, in [12], the EC20 turned out to be 13.2 µM. Further, the results for the MEC in data set [4], in [9] and in [10] were 0.1 µM, 0.06 µM and 0.34 µM, respectively. In data set [7], the IC50 was over 10 µM. Also, in [11], the CC50 at 6 h was over 24 µM.
As for `CCCC[C@@H](CCO)Nc1nc(N)nc2ccc(F)cc12`, the metabolised at 0.25 h, 1 µM in [2] amounted to 33%; in data set [3] it was 63%. Further, the MEC turned out to be 0.42 µM in data set [4], 0.37 µM in [9] and 1.59 µM in data set [10]. The IC50 in data set [7] was determined as 5.8 µM. Besides, the CC50 at 6 h in data set [11] was over 24 µM.
Regarding `CCC[C@@H](CCO)Nc1nc(N)nc2ccc(C)cc12`, the metabolised at 0.25 h, 1 µM is 21% in data set [2] and 97% in data set [3]. For the same molecule, the MEC was found to be 0.45 µM in data set [4], 0.39 µM in data set [9] and 0.54 µM in data set [10]. This molecule also yielded an IC50 in data set [7] of 7.2 µM. Moreover, the half-maximal cytotoxic concentration (CC50) at 6 h in [11] is over 24 µM.
Turning to `CCCC[C@@H](CCO)Nc1nc(N)nc2ccc(C)cc12`, the metabolised at 0.25 h, 1 µM in [2] turned out to be 24%; in [3], 99%. Further, the figures for the MEC in data set [4], in [9] and in [10] were 0.25 µM, 0.14 µM and 0.44 µM, respectively. Besides, in data set [7], the 50% inhibitory concentration (IC50) stood at 5.4 µM. In addition, the cytotoxic concentration (CC50) at 6 h in data set [11] is over 24 µM.
Turning to `CCCC[C@@H](CCO)Nc1nc(N)nc2cccc(C)c12`, the metabolised at 0.25 h, 1 µM is 67% in [2] and 82% in data set [3]. The MEC in [4] stood at 0.06 µM; in [9], 0.02 µM; in data set [10] it was 0.14 µM. Also, in data set [7], the IC50 is 0.6 µM. Further, the half-maximal cytotoxic concentration (CC50) at 6 h in data set [11] was over 24 µM.
